The results in this text go back to ChEMBL document CHEMBL1137243, “Design, synthesis, and antifungal activities in vitro of novel tetrahydroisoquinoline compounds based on the structure of lanosterol 14alpha-demethylase (CYP51) of fungi” (2006).

The structures appear in SMILES notation. Converted amounts (≈) assume the structure as drawn.

Holding throughout (format): functional
One assay relates to Candida parapsilosis. Put plainly: Antifungal activity against Candida parapsilosis after 24 hrs. The following applies: Lodderomyces parapsilosis. The method, boiled down:
(§1)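 Broth serial-dilution MIC in 96-well plates per NCCLS recommendations. Medium: RPMI 1640 buffered with 0.165 M MOPS. Strains were from ATCC or clinical isolates. Compounds were dissolved in DMSO and serially diluted in growth medium. Yeasts were incubated at 35 °C, read at 24 h for Candida and 72 h for C. neoformans. MIC is the lowest concentration giving ≥80% growth inhibition versus control (turbidity).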

The subject of a further assay is Aspergillus fumigatus. Put plainly: Antifungal activity against Aspergillus fumigatus after 7 days. As to conditions: 168 h. In short, it runs like this: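 Filamentous-fungus MIC was determined by serial dilution in 96-well plates per NCCLS, using RPMI 1640 buffered with 0.165 M MOPS. Strains were ATCC or clinical isolates. Compounds in DMSO were diluted in growth medium. Growth was read at 7 days. MIC is the lowest concentration producing ≥80% inhibition of turbidity compared with control.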

A further assay deals with Microsporum canis. As to the kind of experiment: Antifungal activity against Microsporum canis after 7 days. As to conditions: 168 h. In short, it runs like this: (§2)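 Dermatophytes were tested by NCCLS-based broth serial dilution in 96-well plates. Medium: RPMI 1640 with 0.165 M MOPS. Isolates were from ATCC or clinical sources. Compounds in DMSO were serially diluted in medium. Incubation was at 28 °C with the read at 7 days. MIC is the lowest concentration giving ≥80% turbidity reduction relative to the growth control.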

A further assay deals with Trichophyton rubrum. Put plainly: Antifungal activity against Trichophyton rubrum after 7 days. As to conditions: 168 h. In short, it runs like this: as §2
Another assay deals with Cryptococcus neoformans. As to the kind of experiment: Antifungal activity against Cryptococcus neoformans after 72 hrs. The method, boiled down: as §1
For another assay, the system named is Candida albicans. As to the kind of experiment: Antifungal activity against Candida albicans after 24 hrs. In short, it runs like this:
as §1

What is called MIC80 is an inhibitory concentration at the 80% level, which refers to growth in some studies and to a panel of isolates in others. Read a low MIC80 as greater potency. With `CCCCCCCCCCN1CCc2cc(O)c(O)cc2C1`, the MIC80 was 12.5 µg/mL (≈ 40.9 µM) in the assay with Candida parapsilosis; 50 µg/mL (≈ 164 µM) against Aspergillus fumigatus; 12.5 µg/mL (≈ 40.9 µM) in the assay on Microsporum canis; 3.12 µg/mL (≈ 10.2 µM) against Trichophyton rubrum; 3.12 µg/mL (≈ 10.2 µM) in the assay with Cryptococcus neoformans; 100 µg/mL (≈ 327 µM) against Candida albicans.
Turning to `CCCCCCCCCCCCN1CCc2cc(O)c(O)cc2C1`, the MIC80 came out at 50 µg/mL (≈ 150 µM) against Candida parapsilosis; 50 µg/mL (≈ 150 µM) in the assay on Aspergillus fumigatus; 12.5 µg/mL (≈ 37.5 µM) against Microsporum canis; 12.5 µg/mL (≈ 37.5 µM) with Trichophyton rubrum; 6.25 µg/mL (≈ 18.7 µM) in the assay with Cryptococcus neoformans; 50 µg/mL (≈ 150 µM) against Candida albicans.
Regarding `CCCCCCCCCCCCCCCCN1CCc2cc(O)c(O)cc2C1`, the MIC80 in the assay with Candida parapsilosis is 100 µg/mL (≈ 257 µM); against Aspergillus fumigatus, 200 µg/mL (≈ 513 µM); in the assay on Microsporum canis it was above 200 µg/mL; in the assay with Trichophyton rubrum, 200 µg/mL (≈ 513 µM); with Cryptococcus neoformans, 100 µg/mL (≈ 257 µM); against Candida albicans it was above 200 µg/mL.
Consider `CCCCCCCCN1CCc2cc(O)c(O)cc2C1`, for which the MIC80 in the assay with Candida parapsilosis is 100 µg/mL (≈ 360 µM); in the assay with Aspergillus fumigatus, above 200 µg/mL; against Microsporum canis, 50 µg/mL (≈ 180 µM); against Trichophyton rubrum, 50 µg/mL (≈ 180 µM); in the assay with Cryptococcus neoformans it was 100 µg/mL (≈ 360 µM); with Candida albicans it was above 200 µg/mL.
Regarding `CCCCCCN1CCc2cc(O)c(O)cc2C1`, the MIC80 against Candida parapsilosis is 100 µg/mL (≈ 401 µM); with Aspergillus fumigatus, above 200 µg/mL; in the assay on Microsporum canis, above 200 µg/mL; against Trichophyton rubrum, above 200 µg/mL; in the assay with Cryptococcus neoformans, 100 µg/mL (≈ 401 µM); in the assay with Candida albicans, above 200 µg/mL.
As to `CCCCCN1CCc2cc(O)c(O)cc2C1`, the MIC80 with Candida parapsilosis was 100 µg/mL (≈ 425 µM); in the assay with Aspergillus fumigatus, above 200 µg/mL; against Microsporum canis, above 200 µg/mL; against Trichophyton rubrum, above 200 µg/mL; against Cryptococcus neoformans, 100 µg/mL (≈ 425 µM); in the assay on Candida albicans, above 200 µg/mL.
On to `CCCCCCCN1CCc2cc(O)c(O)cc2C1`, for which the MIC80 was 100 µg/mL (≈ 380 µM) against Candida parapsilosis; above 200 µg/mL against Aspergillus fumigatus; above 200 µg/mL against Microsporum canis; above 200 µg/mL in the assay on Trichophyton rubrum; 100 µg/mL (≈ 380 µM) against Cryptococcus neoformans; above 200 µg/mL in the assay with Candida albicans.
As for `CCCCCCCCCCCCCCN1CCc2cc(O)c(O)cc2C1`, the MIC80 with Candida parapsilosis was 50 µg/mL (≈ 138 µM); in the assay with Aspergillus fumigatus, above 200 µg/mL; against Microsporum canis, 12.5 µg/mL (≈ 34.6 µM); in the assay with Trichophyton rubrum it was 25 µg/mL (≈ 69.1 µM); against Cryptococcus neoformans it was 6.25 µg/mL (≈ 17.3 µM); in the assay on Candida albicans it was 50 µg/mL (≈ 138 µM).
For the compound `CCCCCCCCCN1CCc2cc(O)c(O)cc2C1`, the MIC80 amounted to 25 µg/mL (≈ 85.8 µM) in the assay on Candida parapsilosis; 200 µg/mL (≈ 686 µM) in the assay on Aspergillus fumigatus; 50 µg/mL (≈ 172 µM) in the assay on Microsporum canis; 12.5 µg/mL (≈ 42.9 µM) against Trichophyton rubrum; 25 µg/mL (≈ 85.8 µM) in the assay on Cryptococcus neoformans; 200 µg/mL (≈ 686 µM) against Candida albicans.
In the case of `OC(Cn1cncn1)(Cn1cncn1)c1ccc(F)cc1F` [FLUCONAZOLE], the MIC80 in the assay with Candida parapsilosis was 50 µg/mL (≈ 163 µM); in the assay on Aspergillus fumigatus, above 200 µg/mL; in the assay with Microsporum canis, 100 µg/mL (≈ 327 µM); with Trichophyton rubrum it was 25 µg/mL (≈ 81.6 µM); against Cryptococcus neoformans, 6.25 µg/mL (≈ 20.4 µM); in the assay with Candida albicans it was 1.56 µg/mL (≈ 5.1 µM).
